Laboratory results taken from article PMC9150435 (Nature, 2021).
Numbering of substitutions follows the chain as printed. Each block holds one molecule with its values, some of them ahead of it.

Columns and labels:
MRGPRX2 mutants [1] = target: T1, MRGPRX2 mutants (Homo sapiens, UniProt Q96LB1, F170A); test: BRET2 Gq activation, MRGPRX2 mutants; assay type: cell-based; conditions: MRGPRX2 F170(ECL2)A
T1 sequence (Q96LB1 1-330 F170A): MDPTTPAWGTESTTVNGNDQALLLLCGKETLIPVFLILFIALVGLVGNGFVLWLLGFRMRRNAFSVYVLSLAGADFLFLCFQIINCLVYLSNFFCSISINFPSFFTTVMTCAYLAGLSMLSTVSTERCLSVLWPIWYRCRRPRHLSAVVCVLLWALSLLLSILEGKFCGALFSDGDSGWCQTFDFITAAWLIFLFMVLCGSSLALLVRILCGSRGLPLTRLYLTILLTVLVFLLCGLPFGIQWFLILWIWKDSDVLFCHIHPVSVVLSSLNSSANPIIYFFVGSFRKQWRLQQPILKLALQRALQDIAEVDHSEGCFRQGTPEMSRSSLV

MRGPRX2 mutants [2] = target: T2, MRGPRX2 mutants (Homo sapiens, UniProt Q96LB1, I135A); test: BRET2 Gq activation, MRGPRX2 mutants; assay type: cell-based; conditions: MRGPRX2 I135(ICL2)A
T2 sequence (Q96LB1 1-330 I135A): T1 sequence (Q96LB1 1-330 F170A) with I135A, A170F

MRGPRX2 mutants [3] = target: T3, MRGPRX2 mutants (Homo sapiens, UniProt Q96LB1, W243A); test: BRET2 Gq activation, MRGPRX2 mutants; assay type: cell-based; conditions: MRGPRX2 W243A
T3 sequence (Q96LB1 1-330 W243A): T1 sequence (Q96LB1 1-330 F170A) with A170F, W243A

MRGPRX2 mutants [4] = target: T2, MRGPRX2 mutants; test: BRET2 Gi1 activation, MRGPRX2 mutants; assay type: cell-based; conditions: MRGPRX2 I135(ICL2)A
MRGPRX2 mutants [5] = test: BRET2 Gi1 activation, MRGPRX2 mutants; assay type: cell-based, human; conditions: MRGPRX2 R214A, L216A
MRGPRX4 Leu83Ser = MRGPRX4 Leu83Ser (Homo sapiens, UniProt Q96LA9, L83S); test: Agonist potency at MRGPRX4 Leu83Ser variant; assay type: cell-based
Sequence of MRGPRX4 Leu83Ser (Q96LA9 whole entry L83S): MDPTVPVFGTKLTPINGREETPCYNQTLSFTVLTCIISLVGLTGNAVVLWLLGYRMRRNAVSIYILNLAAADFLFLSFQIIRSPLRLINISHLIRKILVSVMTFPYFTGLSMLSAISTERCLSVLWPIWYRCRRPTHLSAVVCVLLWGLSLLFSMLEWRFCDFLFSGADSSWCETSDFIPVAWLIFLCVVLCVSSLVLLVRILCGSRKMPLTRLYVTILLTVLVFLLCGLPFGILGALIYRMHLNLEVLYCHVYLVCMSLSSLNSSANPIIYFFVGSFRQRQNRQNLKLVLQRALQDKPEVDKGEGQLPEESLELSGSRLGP

MRGPRX4 [6] = conditions: previously identified; cited from earlier work
MRGPRX2 mutants [7] = test: BRET2 Gq activation, MRGPRX2 mutants; assay type: cell-based, human
MRGPRX4 [8] = target: MRGPRX4 (Homo sapiens, UniProt Q96LA9); test: FLIPR Ca2+ assay, agonist mode, MRGPRX4 stable cells; assay type: cell-based; conditions: read-out: EC50, MRGPRX4 agonist
Sequence of MRGPRX4 (Homo sapiens, UniProt Q96LA9) (Q96LA9 whole entry): as the sequence (Q96LA9 whole entry L83S) above, with S83L counted along it

[9] = test system: Kir6.2/SUR1 potassium channel; test: Whole-cell electrophysiology, Kir6.2/SUR1 current inhibition in HEK293 cells; assay type: cell-based, human
320 GPCRs = test: PRESTO-Tango GPCRome screening; assay type: cell-based; conditions: 3 μM
Procedure, shortened: (§1)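 HTLA cells in DMEM + 1% dialyzed FBS were PEI-transfected in-plate with PRESTO-Tango receptor DNA (17 ng/well). After overnight culture, test compound at 3 μM final was added for 18–20 h without medium change. Luminescence read 20 min after Bright-Glo. Assay control: D2 receptor with 0.1 mM quinpirole. Output is fold over basal RLU (n=4 technical replicates); receptors exceeding 3-fold basal were repeated as full dose–response.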

MRGPRX1 = MRGPRX1 (Homo sapiens, UniProt Q96LB2); test: PRESTO-Tango single-point and concentration-response assay at MRGPRX1; assay type: cell-based
Sequence of MRGPRX1 (Q96LB2 whole entry): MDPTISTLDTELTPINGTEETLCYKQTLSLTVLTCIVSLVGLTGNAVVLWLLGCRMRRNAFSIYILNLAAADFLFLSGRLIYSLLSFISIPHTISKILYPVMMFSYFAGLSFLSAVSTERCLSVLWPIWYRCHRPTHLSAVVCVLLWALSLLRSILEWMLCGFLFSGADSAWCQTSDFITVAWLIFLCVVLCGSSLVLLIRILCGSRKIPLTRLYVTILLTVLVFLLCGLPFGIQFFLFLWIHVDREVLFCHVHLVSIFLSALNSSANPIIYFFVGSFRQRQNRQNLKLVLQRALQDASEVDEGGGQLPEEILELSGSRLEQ
Procedure, shortened: as §1

MRGPRX4 mutants [10] = target: MRGPRX4 mutants (Homo sapiens, UniProt Q96LA9, Y130A); test: BRET2 Gq activation, MRGPRX4 mutants; assay type: cell-based; conditions: MRGPRX4 Y130(ICL2)A
Sequence of MRGPRX4 mutants (Homo sapiens, UniProt Q96LA9, Y130A) (Q96LA9 whole entry Y130A): as the sequence (Q96LA9 whole entry L83S) above, with S83L, Y130A counted along it

MRGPRX4 mutants [11] = test: BRET2 Gq activation, MRGPRX4 mutants; assay type: cell-based, human; conditions: MRGPRX4 pocket mutants

effect of F170A mutation on agonist stimulated Gq activation (MRGPRX2 mutants [1]): reduced the potency
effect of I135A mutation on stimulated Gq activation (MRGPRX2 mutants [2]): greatly reduced
effect of W243A mutation on agonist stimulated Gq activation (MRGPRX2 mutants [3]): abolished the activity
effect of I135A mutation on stimulated Gi1 activation (MRGPRX2 mutants [4]): attenuate
Molecule: cortistatin-14 (PCKNFFWKTFSSCK)
effect of ICL3 mutations R214A and L216A on stimulated Gi1 activation (MRGPRX2 mutants [5]): impairs

effect of Leu83Ser mutation on agonist potency (MRGPRX4 Leu83Ser): greatly attenuated the potency
Molecule: CC(C)[C@H]1CC[C@H](C(=O)N[C@H](Cc2ccccc2)C(=O)O)CC1 [nateglinide]
MRGPRX4 agonist potency (MRGPRX4 [6]): low micromolar agonist

effect of I135A mutation on stimulated Gq activation (MRGPRX2 mutants [2]): greatly reduced
effect of I135A mutation on stimulated Gi1 activation (MRGPRX2 mutants [4]): attenuate
Molecule: CN(C)[C@@H]1CCN(c2cc(-c3ccccc3)nc3ccnn23)C1 [(R)-ZINC-3573]
effect of D184A and E164A substitutions on agonist stimulated Gq activation (MRGPRX2 mutants [7]; MRGPRX2 D184A, E164A): impaired the efficacy
effect of most alanine mutations in the (R)-ZINC-3573 pocket (MRGPRX2 mutants [7]; MRGPRX2 pocket alanine mutants): greatly reduced the efficacy
effect of ICL3 mutations R214A and L216A on stimulated Gi1 activation (MRGPRX2 mutants [5]): impairs

EC50 (MRGPRX4 [8]): 150 nM
activity against MRGPRX1 in concentration-response assay (MRGPRX1; full dose-response repeat): not replicated
activity at MRGPRX1, fold of basal levels of relative luminescence units (MRGPRX1; single-point assay, 3 μM): more than 3 fold
effect of Y130A mutation on agonist potency (MRGPRX4 mutants [10]): reduced the agonist potency
effect of Leu83Ser mutation on agonist potency (MRGPRX4 Leu83Ser): greatly attenuated the potency
Molecule: C[C@]12CC3CC(C(=O)N[C@H](Cc4ccccc4)C(=O)O)(C1)C[C@@](C)(C3)C2 [MS47134]
selectivity over Kir6.2/SUR1 channel compared to nateglinide [9]: higher selectivity
improved selectivity for MRGPRX4 over the Kir6.2/SUR1 potassium channel ([9]; MRGPRX4 FLIPR vs Kir6.2/SUR1 current inhibition): 47 fold
off-target agonist or antagonist activity across GPCRome (320 GPCRs): activity only at MRGPRX4 and MRGPRX1
effect of most mutations surrounding MS47134 on potency (MRGPRX4 mutants [11]): greatly affected its potency
